Consider 16 compounds from PubChem BioAssay.

Assay [1] in a line: Her2 expression decrease, cell viability multiplex – SKBR3 breast tumor cells, AlphaScreen, ATP viability, primary screen (AID 461;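 active = Her2 level under about 52% in both replicate screens, with viability over 70% of control, limit read from the data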;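 as to Her2 level: lower value means less Her2 protein in the cells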;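 as to viability: percent of carrier control wells set as 100% viability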). The settings on record: SKBR3 Her2 protein level, 18-24 h, measured here: SKBR3 viability, ATP luminescence, at 10 µM. For orientation: In Alpha technology, singlet oxygen from a donor bead excites a nearby acceptor bead.
Assay [2] addresses Receptor tyrosine-protein kinase erbB-2 (Homo sapiens) (UniProt P04626). The assay is described as above. To be noted: 18-24 h, at 10 µM, stronger effect = lower value.
Assay [3] can be described thus: reduced viability of SK-BR-3 breast cancer cells – cell-based, 24 h, human, pilot screen (AID 572;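 active = viability at or below 10% of carrier control in both of two separate runs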;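 also: compound exposure lasted between 18 and 24 h rather than exactly 24 h; 100% = carrier-treated control wells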). The settings on record: SK-BR-3 viability, CellTiter-Glo luminescence, at 10 µM, stronger effect = lower value. (In general: ATP-based viability assays read luminescence as a measure of living cells.)
Assay [4] in a line: HUVEC growth inhibition – cell-based, human, primary screen (AID 575;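 active = viability at or below 30% in both replicate assays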;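 also: 100% = median of untreated cell wells with 0.1% DMSO on each plate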). The settings on record: HUVEC proliferation, CellTiter-Glo luminescence, 72 h; at 10 µM; stronger effect = lower value. In outline:
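Test system: primary human umbilical vein endothelial cells. Quantity: 1250 cells/well. Compound: single 10 µM dose, 0.1% DMSO, from 5x medium stock. Timing: 72 h treatment at 37 °C. Detection: ATP-based CellTiter-Glo luminescent read. Benchmarks: vehicle and MePR control wells. Format: 384-well plates coated with collagen.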

A short description of assay [5]: H69AR cell proliferation blockers – human, duplicate replicates, primary screen (AID 580;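 active = viability at or under a set limit in both replicates, limit being median viability minus 3 SD, cut at about 48% in these data, passing the limit was not always enough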;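 also: 100% = mean luminescence of untreated wells and 0% = no signal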). To be noted: H69AR lung tumor cells viability, ATP luminescence, 72 h; at 10 µM; stronger effect = lower value.
A short description of assay [6]: MRP1 drug-resistance reversers in H69AR cells – cell-based, doxorubicin co-treatment, pilot screen (AID 601;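 active = viability loss from added drug above about 55%, and viability with drug at most 40%, in both replicates, limit read from the data, passing the limit was not always enough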). The settings on record: CellTiter-Glo, 72 h, at 10 µM; for differential viability (reversal): stronger effect = higher value.
A short description of assay [7]: yeast transport mutant growth inhibition pilot in 384-well plates, post-Golgi transport modulator project (AID 636; in the data active = inhibition above about 31%). The settings on record: absorbance 615 nm, about 18 h, stronger effect = higher value.
Assay [8] is described as follows: growth suppression of yeast trafficking mutant, preliminary HTS, modulators of trafficking downstream of Golgi apparatus project, 1536-format plate, OD 615 nm (AID 637). To be noted: yeast transport mutant growth, absorbance 615 nm, 18 h; stronger effect = higher value.
Where [9] appears, read: H69AR cells + 2 uM doxorubicin, measured here: viability with 2 uM doxorubicin, stronger effect = lower value.
The mark [10] stands for this setting: H69AR cells, compound alone cytotoxicity.

SMILES strings stand for the structures. Activity calls are given as the source filed them. Rule as the data show it, unless noted: active = inhibition above about 30%; inactive = the rest.

Sequence of Receptor tyrosine-protein kinase erbB-2 (Homo sapiens) (P04626 whole entry, looked up): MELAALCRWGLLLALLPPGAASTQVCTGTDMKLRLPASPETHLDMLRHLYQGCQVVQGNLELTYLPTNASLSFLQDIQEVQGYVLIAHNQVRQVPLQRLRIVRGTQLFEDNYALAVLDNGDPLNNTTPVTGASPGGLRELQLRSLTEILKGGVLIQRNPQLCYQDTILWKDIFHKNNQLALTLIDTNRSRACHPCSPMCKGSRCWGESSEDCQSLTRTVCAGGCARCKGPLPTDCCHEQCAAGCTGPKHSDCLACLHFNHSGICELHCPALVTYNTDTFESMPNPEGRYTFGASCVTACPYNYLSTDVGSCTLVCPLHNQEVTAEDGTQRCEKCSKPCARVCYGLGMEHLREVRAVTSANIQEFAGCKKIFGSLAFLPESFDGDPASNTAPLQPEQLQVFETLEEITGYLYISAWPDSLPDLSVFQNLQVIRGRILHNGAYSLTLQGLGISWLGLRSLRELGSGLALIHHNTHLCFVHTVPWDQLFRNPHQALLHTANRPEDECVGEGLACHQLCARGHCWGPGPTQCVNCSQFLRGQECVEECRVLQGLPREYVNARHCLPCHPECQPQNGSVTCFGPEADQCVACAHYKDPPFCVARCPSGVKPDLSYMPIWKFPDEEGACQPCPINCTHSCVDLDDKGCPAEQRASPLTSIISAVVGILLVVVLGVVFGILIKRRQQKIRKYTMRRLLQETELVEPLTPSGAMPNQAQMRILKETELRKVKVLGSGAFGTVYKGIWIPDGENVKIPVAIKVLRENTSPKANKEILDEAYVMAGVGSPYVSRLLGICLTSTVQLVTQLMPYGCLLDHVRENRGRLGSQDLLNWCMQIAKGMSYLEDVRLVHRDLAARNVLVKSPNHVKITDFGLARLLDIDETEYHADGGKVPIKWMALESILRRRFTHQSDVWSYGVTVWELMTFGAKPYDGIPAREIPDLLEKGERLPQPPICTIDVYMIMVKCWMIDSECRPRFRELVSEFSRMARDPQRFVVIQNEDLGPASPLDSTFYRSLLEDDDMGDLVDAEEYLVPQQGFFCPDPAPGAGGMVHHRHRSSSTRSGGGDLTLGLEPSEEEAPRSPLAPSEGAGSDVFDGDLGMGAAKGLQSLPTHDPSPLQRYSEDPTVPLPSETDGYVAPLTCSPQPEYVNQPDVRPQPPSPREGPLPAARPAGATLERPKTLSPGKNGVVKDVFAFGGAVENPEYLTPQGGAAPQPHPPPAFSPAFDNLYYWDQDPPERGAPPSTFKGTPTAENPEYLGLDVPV

The viability is a read-out of living cells in per cent, often relative to untreated cells. As a reminder, the inhibition is the change of the read-out against control, counted positive when it falls. As to `CCc1nnc(NC(=O)c2cccc(C(=O)Nc3nnc(CC)s3)n2)s1`, the viability in assay [1] is 53.5%; in assay [3] it was 53.5% (inactive); in assay [4], 3.29% (active); in assay [5] it was 8.87% (active); in assay [6] (setting [9]) it was 7.54%; in assay [6] (setting [10]), 8.87%. The Her2 level in assay [2] was 72% (inactive). Besides, the differential viability (reversal) in assay [6] (H69AR cells + 2 uM doxorubicin) was 1.33% (inactive). For the same compound, the inhibition in assay [7] was 83.5% (active); in assay [8], 73% (active).
For the compound `Cc1cc(C(=O)NCCCN2CCN(C3CCCCC3)CC2)n(-c2ccccc2)n1`, the viability in assay [1] was 94%; in assay [3] it was 94% (inactive); in assay [4], 111% (inactive); in assay [5], 103% (inactive); in assay [6] (setting [9]), 90.8%; in assay [6] (setting [10]), 103%. The Her2 level in assay [2] is 111% (inactive). For the same compound, in assay [6] (H69AR cells + 2 uM doxorubicin), the differential viability (reversal) is 11.8% (inactive). In addition, the values for the inhibition in assay [7] and in assay [8] were 1.73% (inactive) and -8.33% (inactive), respectively.
Take `Cc1c(C(=O)Nc2cnccn2)oc2ccccc12`: the viability in assay [1] is 110%; in assay [3], 110% (inactive); in assay [4] it was 58.6% (inactive); in assay [5] it was 37.4% (active); in assay [6] (setting [9]), 72.7%; in assay [6] (setting [10]), 37.4%. For the same compound, in assay [2], the Her2 level was 72% (inactive). Further, the differential viability (reversal) in assay [6] (H69AR cells + 2 uM doxorubicin) is -35.3% (inactive). Also, the inhibition was -5.6% (inactive) in assay [7] and 3.49% (inactive) in assay [8].
`COCCNC(=O)C(c1ccc(C)o1)N(Cc1ccc(F)cc1)C(=O)Cn1nnc2ccccc21` (stereo not given): the viability in assay [1] was 89.5%; in assay [3] it was 89.5% (inactive); in assay [4], 95.7% (inactive); in assay [5], 97.8% (inactive); in assay [6] (setting [9]), 94.7%; in assay [6] (setting [10]), 97.8%. Moreover, the Her2 level in assay [2] is 95% (inactive). The differential viability (reversal) in assay [6] (H69AR cells + 2 uM doxorubicin) is 3.14% (inactive). Further, the inhibition in assay [7] is 6.62% (inactive); in assay [8], -1.31% (inactive).
With `O=C(CCC(=O)c1cccs1)NCc1ccccc1`, the viability in assay [1] was 102%; in assay [3], 102% (inactive); in assay [4], 98.2% (inactive); in assay [5] it was 97.8% (inactive); in assay [6] (setting [9]) it was 97.8%; in assay [6] (setting [10]), 97.8%. The Her2 level in assay [2] is 114% (inactive). In addition, in assay [6] (H69AR cells + 2 uM doxorubicin), the differential viability (reversal) was -0.02% (inactive). Also, the inhibition in assay [7] is -3.64% (inactive); in assay [8], -2.22% (inactive).
With `Cc1c(C(=O)NCc2cccnc2)oc2ccc(S(=O)(=O)N3CCCCC3)cc12`, the viability in assay [1] was 71.5%; in assay [3] it was 71.5% (inactive); in assay [4], 65.6% (inactive); in assay [5], 70.5% (inactive); in assay [6] (setting [9]), 91.4%; in assay [6] (setting [10]), 70.5%. The Her2 level in assay [2] is 89% (inactive). Moreover, the differential viability (reversal) in assay [6] (H69AR cells + 2 uM doxorubicin) was -20.9% (inactive). The inhibition in assay [7] was -0.39% (inactive); in assay [8] it was 4.1% (inactive).
`COc1cc(CN2CCN(C(=O)CC(C)C)CC2)cc(OC)c1O`: the viability was 114% in assay [1]; 114% (inactive) in assay [3]; 103% (inactive) in assay [4]; 102% (inactive) in assay [5]; 96.8% in assay [6] (setting [9]); 102% in assay [6] (setting [10]). Moreover, the Her2 level in assay [2] is 93.5% (inactive). For the same compound, the differential viability (reversal) in assay [6] (H69AR cells + 2 uM doxorubicin) was 5.74% (inactive). For the same compound, the results for the inhibition in assay [7] and in assay [8] were -1.04% (inactive) and -4.6% (inactive), respectively.
Consider `O=C(C1CCCN(S(=O)(=O)c2cccs2)C1)N1CCc2ccccc2C1` (stereo not given), for which the viability in assay [1] is 83%; in assay [3], 83% (inactive); in assay [4] it was 83.4% (inactive); in assay [5], 85.3% (inactive); in assay [6] (setting [9]), 91.7%; in assay [6] (setting [10]), 85.3%. The Her2 level in assay [2] is 75.5% (inactive). The differential viability (reversal) in assay [6] (H69AR cells + 2 uM doxorubicin) is -6.37% (inactive). Besides, the inhibition in assay [7] is -4% (inactive); in assay [8], 3.28% (inactive).
For the compound `N#Cc1cn(CC(=O)N2CCCC2)c2ccccc12`, the viability was 118% in assay [1]; 118% (inactive) in assay [3]; 100% (inactive) in assay [4]; 93.6% (inactive) in assay [5]; 85.2% in assay [6] (setting [9]); 93.6% in assay [6] (setting [10]). The Her2 level in assay [2] was 85% (inactive). Also, in assay [6] (H69AR cells + 2 uM doxorubicin), the differential viability (reversal) was 8.44% (inactive). The inhibition in assay [7] is -3.29% (inactive); in assay [8] it was 1.15% (inactive).
Turning to `COC(=O)c1ccccc1S(=O)(=O)NC(=O)c1ccccc1`, the viability was 107% in assay [1]; 107% (inactive) in assay [3]; 107% (inactive) in assay [4]; 88.2% (inactive) in assay [5]; 82.5% in assay [6] (setting [9]); 88.2% in assay [6] (setting [10]). In addition, the Her2 level in assay [2] is 74% (inactive). The differential viability (reversal) in assay [6] (H69AR cells + 2 uM doxorubicin) is 5.66% (inactive). Besides, the results for the inhibition in assay [7] and in assay [8] were -1.82% (inactive) and -3.81% (inactive), respectively.
As to `CCOc1cc(S(=O)(=O)NCc2ccccn2)c(C)cc1C`, the viability is 92.5% in assay [1]; 92.5% (inactive) in assay [3]; 96.8% (inactive) in assay [4]; 100% (inactive) in assay [5]; 94.1% in assay [6] (setting [9]); 100% in assay [6] (setting [10]). The Her2 level in assay [2] was 84.5% (inactive). Also, the differential viability (reversal) in assay [6] (H69AR cells + 2 uM doxorubicin) was 6.28% (inactive). For the same compound, the inhibition in assay [7] was -5.53% (inactive); in assay [8] it was -4.76% (inactive).
Turning to `COc1ccccc1C(=O)Nc1ccc(S(=O)(=O)N2CCOCC2)cc1`, the viability in assay [1] is 104%; in assay [3], 104% (inactive); in assay [4], 92.9% (inactive); in assay [5], 93.2% (inactive); in assay [6] (setting [9]), 93.7%; in assay [6] (setting [10]) it was 93.2%. Besides, the Her2 level in assay [2] is 104% (inactive). In addition, the differential viability (reversal) in assay [6] (H69AR cells + 2 uM doxorubicin) is -0.52% (inactive). In addition, the inhibition in assay [7] is -2.89% (inactive); in assay [8] it was 4.59% (inactive).
For `CCNc1nc(OC)nc(Oc2ccc(=O)n(-c3ccccc3)n2)n1`, the viability in assay [1] is 96%; in assay [3], 96% (inactive); in assay [4], 106% (inactive); in assay [5], 96.4% (inactive); in assay [6] (setting [9]) it was 85.8%; in assay [6] (setting [10]) it was 96.4%. The Her2 level in assay [2] was 86.5% (inactive). For the same compound, the differential viability (reversal) in assay [6] (H69AR cells + 2 uM doxorubicin) is 10.6% (inactive). Moreover, the results for the inhibition in assay [7] and in assay [8] were -8.51% (inactive) and 2% (inactive), respectively.
As for `CC1CCCCC1NC(=O)c1ccc(N2CCCC2=O)cc1` (stereo not given), the viability in assay [1] is 112%; in assay [3], 112% (inactive); in assay [4] it was 111% (inactive); in assay [5], 90.3% (inactive); in assay [6] (setting [9]) it was 83.2%; in assay [6] (setting [10]), 90.3%. The Her2 level in assay [2] is 106% (inactive). In assay [6] (H69AR cells + 2 uM doxorubicin), the differential viability (reversal) was 7.01% (inactive). The figures for the inhibition in assay [7] and in assay [8] were -2.21% (inactive) and 2.79% (inactive), respectively.
Take `CCn1nnc(-c2ccccc2NC(=O)c2ccc(-n3cnnn3)cc2)n1`: the viability in assay [1] was 95.5%; in assay [3] it was 95.5% (inactive); in assay [4], 67.7% (inactive); in assay [5] it was 75.7% (inactive); in assay [6] (setting [9]), 73.9%; in assay [6] (setting [10]), 75.7%. Besides, the Her2 level in assay [2] was 87% (inactive). Also, in assay [6] (H69AR cells + 2 uM doxorubicin), the differential viability (reversal) was 1.74% (inactive). Moreover, the inhibition in assay [7] was -0.79% (inactive); in assay [8], 1.15% (inactive).
Regarding `CN1CC(=O)N(CC(=O)NCCc2ccc(F)cc2)c2ccccc2C1=O`, the viability in assay [1] was 95%; in assay [3] it was 95% (inactive); in assay [4], 105% (inactive); in assay [5] it was 90% (inactive); in assay [6] (setting [9]), 93.6%; in assay [6] (setting [10]), 90%. Besides, the Her2 level in assay [2] was 90.5% (inactive). Also, the differential viability (reversal) in assay [6] (H69AR cells + 2 uM doxorubicin) is -3.62% (inactive). In addition, the inhibition in assay [7] was -6.36% (inactive); in assay [8], 1.75% (inactive).
